Results published in ChEMBL document CHEMBL4825665, “Effective degradation of EGFRL858R+T790M mutant proteins by CRBN-based PROTACs through both proteosome and autophagy/lysosome degradation systems” (Eur J Med Chem, 2021).

Assays:
BJ = assay: Cytotoxicity against human BJ cells assessed as inhibition of cell growth measured after 72 hrs by CCK-8 assay; format: cell-based
Procedure, shortened: (§1)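 Cells seeded at 3000 cells/well in 96-well plates and treated with graded compound concentrations one day later for 72 h. CCK-8 was added for 1–4 h and absorbance read at 450 nm. Lung cancer lines were kept in RPMI 1640 with 10% fetal calf serum at 37 °C and 5% CO₂.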

PC-9 = assay: Antiproliferative activity against human PC-9 cells assessed as inhibition of cell growth measured after 72 hrs by CCK-8 assay; format: functional, cell-based; conditions: PC-9, 72 h; procedure, shortened: as §1
NCI-H1975 = assay: Antiproliferative activity against human NCI-H1975 cells assessed as inhibition of cell growth measured after 72 hrs by CCK-8 assay; format: functional, cell-based; conditions: NCI-H1975, 72 h; procedure, shortened: as §1
[1] = Antiproliferative activity against human PB1 cells assessed as inhibition of cell growth measured after 72 hrs by CCK-8 assay; format: functional, cell-based; conditions: PB1, 72 h; procedure, shortened: as §1
HEK-293T = assay: Cytotoxicity against human HEK293T cells assessed as inhibition of cell growth measured after 72 hrs by CCK-8 assay; format: cell-based; procedure, shortened: as §1
BaF3 = assay: Antiproliferative activity against mouse BaF3 cells assessed as inhibition of cell growth measured after 72 hrs by CCK-8 assay; format: functional, cell-based; conditions: BaF3, 72 h; procedure, shortened: as §1
HCC827 = assay: Antiproliferative activity against human HCC827 cells assessed as inhibition of cell growth measured after 72 hrs by CCK-8 assay; format: functional, cell-based; conditions: HCC827, 72 h; procedure, shortened: as §1
A549 = assay: Antiproliferative activity against human A549 cells assessed as inhibition of cell growth measured after 72 hrs by CCK-8 assay; format: functional, cell-based; conditions: A549, 72 h; procedure, shortened: as §1

SMILES | IC50 (PC-9) [nM] | IC50 (NCI-H1975) [nM] | IC50 (BaF3) [nM] | IC50 (HCC827) [nM] | IC50 (A549) [nM] | IC50 (BJ) [nM] | IC50 [1] [nM] | IC50 (HEK-293T) [nM]
C=CC(=O)Nc1cc2c(Nc3ccc(F)c(Cl)c3)ncnc2cc1OCCCN1CCNCC1 | 1.11 | 162 |  |  |  | 2740 | 33.4 | 21800
C=CC(=O)Nc1cc2c(Nc3ccc(F)c(Cl)c3)ncnc2cc1OCCCN1CCN(C(=O)CCCNc2cccc3c2C(=O)N(C2CCC(=O)NC2=O)C3=O)CC1 (stereo not drawn) | 1.38 | 209 |  |  |  | > 10000 | 146 | 14700
C=CC(=O)Nc1cc2c(Nc3ccc(F)c(Cl)c3)ncnc2cc1OCCCN1CCN(C(=O)CNc2cccc3c2C(=O)N(C2CCC(=O)NC2=O)C3=O)CC1 (stereo not drawn) | 5 | 234 |  |  |  | > 10000 | 190 | > 10000

Compounds with a lower IC50 (PC-9), results first:

IC50 (PC-9) [nM] | IC50 (NCI-H1975) [nM] | IC50 (BaF3) [nM] | IC50 (HCC827) [nM] | IC50 (A549) [nM] | SMILES | IC50 (BJ) [nM] | IC50 [1] [nM] | IC50 (HEK-293T) [nM]
0.977 | 110 |  |  |  | C=CC(=O)Nc1cc2c(Nc3ccc(F)c(Cl)c3)ncnc2cc1OCCCN1CCN(C(=O)CCNc2cccc3c2C(=O)N(C2CCC(=O)NC2=O)C3=O)CC1 (stereo not drawn) | > 10000 | 163 | > 10000
0.859 | 11.3 | 9.2 | 0.378 | 7160 | C=CC(=O)Nc1cc2c(Nc3ccc(F)c(Cl)c3)ncnc2cc1OCCCN1CCOCC1 [CANERTINIB] | 5610 | 70.2 | 6000
0.452 | 35.4 |  |  |  | C=CC(=O)Nc1cc2c(Nc3ccc(F)c(Cl)c3)ncnc2cc1OCCCN1CCN(C(=O)CCCCNc2cccc3c2C(=O)N(C2CCC(=O)NC2=O)C3=O)CC1 (stereo not drawn) | > 10000 | 122 | > 10000
